The source of these data is ChEMBL document CHEMBL4052732, “Design, synthesis and biological evaluation of GPR55 agonists” (Bioorg Med Chem, 2017).

Where only a bound is given, the exact number is not on record here.

In assay [1] the target is T1, G-protein coupled receptor 55 (Homo sapiens, UniProt Q9Y2T6). Description: Agonist activity at HA-epitope-tagged variant of GPR55E with serine enhanced C terminus (unknown origin) expressed in human U2OS cells assessed as increase in GFP-tagged beta arrestin2 recruitment after 75 mins by fluorescence assay. Type of assay: cell-based. (In general: Activated receptors often draw arrestin, which recruitment assays turn into a signal.)
Target sequence in this assay (Q9Y2T6 whole entry, looked up): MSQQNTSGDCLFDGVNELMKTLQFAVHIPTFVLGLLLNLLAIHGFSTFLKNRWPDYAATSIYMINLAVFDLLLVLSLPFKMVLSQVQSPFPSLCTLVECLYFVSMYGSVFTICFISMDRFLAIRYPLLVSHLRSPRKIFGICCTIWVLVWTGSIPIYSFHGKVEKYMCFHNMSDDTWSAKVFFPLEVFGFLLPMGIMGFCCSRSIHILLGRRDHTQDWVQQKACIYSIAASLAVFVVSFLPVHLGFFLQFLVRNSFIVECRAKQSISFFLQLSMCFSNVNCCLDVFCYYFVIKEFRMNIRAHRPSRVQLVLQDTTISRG

In another assay the target is Cannabinoid receptor 1 (Homo sapiens, UniProt P21554). Description: Agonist activity at human brain CB1 receptor expressed in U2OS cells assessed as increase in beta arrestin recruitment after 60 mins by fluorescence assay. Type of assay: functional, cell-based.
Another assay has as its target Cannabinoid receptor 2 (Homo sapiens, UniProt P34972). Description: Agonist activity at human CB2 receptor expressed in U2OS cells assessed as increase in GFP-tagged beta arrestin recruitment after 75 mins by fluorescence assay. Type of assay: functional, cell-based.
Assay [2] concerns the target T1, G-protein coupled receptor 55. Description: Agonist activity at beta-galactosidase enzyme fragment-fused GPR55 (unknown origin) expressed in CHOK1 cells assessed as increase in N-terminal deletion beta-galactosidase mutant-tagged beta arrestin recruitment measured for 1 sec by chemiluminescence based pathhunter assay. Type of assay: functional, cell-based. The gist of the method:
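CHO-K1 cells stably co-expressing the receptor–β-gal fragment fusion and the β-arrestin–deletion-mutant fusion, kept in selection medium, passaged up to 10 times. Ligands tested from 0.5 nM to 30 μM. Chemiluminescent substrate signal read at room temperature for 1 s. Vehicle readings subtracted from ligand readings (RLU), and EC50 obtained from these values. LPI served as positive control. Run in triplicate, repeated at least 3 times.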
Target sequence in this assay (Q9Y2T6 whole entry, looked up, stated change not applied): as the sequence (Q9Y2T6 whole entry, looked up) above

Chain of Cannabinoid receptor 1 (P21554 whole entry): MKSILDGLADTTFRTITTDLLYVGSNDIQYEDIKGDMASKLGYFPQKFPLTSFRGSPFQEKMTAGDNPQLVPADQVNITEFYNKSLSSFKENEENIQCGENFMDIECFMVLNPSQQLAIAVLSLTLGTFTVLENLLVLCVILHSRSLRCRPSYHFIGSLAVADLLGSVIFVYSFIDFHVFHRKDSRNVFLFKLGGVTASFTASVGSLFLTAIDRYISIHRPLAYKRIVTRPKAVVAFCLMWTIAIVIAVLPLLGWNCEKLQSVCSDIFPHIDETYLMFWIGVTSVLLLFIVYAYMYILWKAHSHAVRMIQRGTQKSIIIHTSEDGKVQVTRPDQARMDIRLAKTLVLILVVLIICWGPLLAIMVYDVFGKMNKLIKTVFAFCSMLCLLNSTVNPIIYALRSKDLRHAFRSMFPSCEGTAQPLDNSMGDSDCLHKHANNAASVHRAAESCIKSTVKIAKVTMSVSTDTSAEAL
Chain of Cannabinoid receptor 2 (P34972 whole entry, the tested form may be a part): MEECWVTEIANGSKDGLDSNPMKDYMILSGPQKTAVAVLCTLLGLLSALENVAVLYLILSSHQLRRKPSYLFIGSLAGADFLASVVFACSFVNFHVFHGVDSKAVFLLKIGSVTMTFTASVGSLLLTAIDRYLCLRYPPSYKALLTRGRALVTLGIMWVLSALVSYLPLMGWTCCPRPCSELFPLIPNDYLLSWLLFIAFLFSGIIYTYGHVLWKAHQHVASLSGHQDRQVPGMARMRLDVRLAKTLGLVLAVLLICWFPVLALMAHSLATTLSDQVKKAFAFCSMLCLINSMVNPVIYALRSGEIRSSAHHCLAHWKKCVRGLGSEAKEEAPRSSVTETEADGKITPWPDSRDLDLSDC

Turning to `Cc1cccc(N2CCN(C(=O)c3cc(S(=O)(=O)N(C)C)ccc3N3CCCC3)CC2)c1C`, the figures for the EC50 (in assay [1]; at Cannabinoid receptor 1; at Cannabinoid receptor 2) were 260 nM, greater than 30000 nM and greater than 30000 nM, respectively.
Consider `COc1ccccc1/C=C/C(=O)NC(=S)Nc1ccc(S(=O)(=O)N(C)c2ccccc2)cc1`, for which the EC50 is 110 nM in assay [1], greater than 30000 nM at Cannabinoid receptor 1 and greater than 30000 nM at Cannabinoid receptor 2.
For the compound `COc1ccc2cc(C)c3nnc(SCC(=O)Nc4nc(-c5ccc(F)cc5)cs4)n3c2c1`, the figures for the EC50 (in assay [1]; at Cannabinoid receptor 1; at Cannabinoid receptor 2) were 160 nM, greater than 30000 nM and greater than 30000 nM, respectively.
With `CN(c1ccccc1)S(=O)(=O)c1ccc(NC(=S)NC(=O)c2ccc3cc(CCO)ccc3c2)cc1`, in assay [2], the concentration giving a half-maximal response (EC50) came out at 300 nM.
On the same count and under the same terms, for `COc1ccccc1/C=C/C(=O)NC(=S)Nc1ccc(S(=O)(=O)Nc2onc(C)c2C)cc1` the value was greater than 30000 nM; for `COc1ccccc1/C=C/C(=O)NC(=S)Nc1ccc(S(=O)(=O)NCC(O)CO)cc1` (stereo not given), greater than 30000 nM; for `O=C(NC(=S)Nc1ccc(S(=O)(=O)N(Cc2ccc(O)cc2)c2ccccc2)cc1)c1ccc2cccnc2c1`, 500 nM.
As to `COc1ccccc1/C=C/C(=O)NC(=S)Nc1ccc(S(=O)(=O)Nc2ccccc2)cc1`, in assay [2], the EC50 was found to be 600 nM.
On the same count and under the same terms, for `COc1ccccc1/C=C/C(=O)NC(=S)Nc1ccc(S(=O)(=O)N(Cc2ccc(O)cc2)c2ccccc2)cc1` the value was 500 nM.
On to `O=C(NC(=S)Nc1ccc(S(=O)(=O)N(Cc2ccncc2)c2ccccc2)cc1)c1ccc2cccnc2c1`, for which the EC50 in assay [2] was 900 nM.
With `COc1ccccc1/C=C/C(=O)NC(=S)Nc1ccc(S(=O)(=O)N(Cc2ccccc2O)c2ccccc2)cc1`, the EC50 in assay [2] worked out at 2000 nM.
As to `O=C(NC(=S)Nc1ccc(S(=O)(=O)N(CCO)c2ccccc2)cc1)c1ccc2cc(CCO)ccc2c1`, the concentration giving a half-maximal response (EC50) in assay [2] stood at 20000 nM.
Still for that read-out and setting: next, `O=C(NC(=S)Nc1ccc(S(=O)(=O)N(Cc2ccc(CO)o2)c2ccccc2)cc1)c1ccc2cc(CCO)ccc2c1`: 6000 nM.
On to `CN(c1ccccc1)S(=O)(=O)c1ccc(NC(=S)NC(=O)c2ccc3cc(CO)ccc3c2)cc1`, for which the EC50 in assay [2] amounted to 4000 nM.
On the same count and under the same terms, next, `O=C(NC(=S)Nc1ccc(S(=O)(=O)N(Cc2ccc(CO)o2)c2ccccc2)cc1)c1ccc2cccnc2c1`: 600 nM; `COc1ccccc1/C=C/C(=O)NC(=S)Nc1ccc(S(=O)(=O)N(C)c2ccncc2)cc1`: 500 nM.
`CN(c1ccccc1)S(=O)(=O)c1ccc(NC(=S)NC(=O)c2cnc3ccccc3c2)cc1`: the EC50 in assay [2] was greater than 30000 nM.
For `COc1ccccc1/C=C/C(=O)NC(=S)Nc1ccc(S(=O)(=O)NCCO)cc1`, the 50% effective concentration (EC50) in assay [2] was greater than 30000 nM.
On to `COc1ccccc1/C=C/C(=O)NC(=S)Nc1ccc(S(=O)(=O)N(CCO)c2ccccc2)cc1`, for which, in assay [2], the EC50 was found to be 700 nM.
`COc1ccccc1/C=C/C(=O)NC(=S)Nc1ccc(S(=O)(=O)N(Cc2cccc(O)c2)c2ccccc2)cc1`: the EC50 in assay [2] amounted to 2000 nM.
On the same count and under the same terms, next, `O=C(NC(=S)Nc1ccc(S(=O)(=O)N(CCO)c2ccccc2)cc1)c1ccc2cccnc2c1`: 200 nM; `CN(c1ccccc1)S(=O)(=O)c1ccc(NC(=S)NC(=O)c2ccc3cccnc3c2)cc1`: 1000 nM; `COc1ccccc1/C=C/C(=O)NC(=S)Nc1ccc(S(=O)(=O)N(Cc2ccncc2)c2ccccc2)cc1`: 300 nM.
The same measure, in the same setting: for `COc1ccccc1/C=C/C(=O)NC(=S)Nc1ccc(S(=O)(=O)N(Cc2ccc(CO)o2)c2ccccc2)cc1` the value was 100 nM.

What is called EC50 is the concentration giving half of the maximal effect.
